Laboratory results: ChEMBL document CHEMBL5506013, “Mitochondria-Selective Dicationic Small-Molecule Ligand Targeting G-Quadruplex Structures for Human Colorectal Cancer Therapy” (J Med Chem, 2024)
Active and inactive are the calls of the source. The rule behind the calls is not given here.

Tests used:
[1] = system: DNA; test: Binding affinity to SS19 DNA (non-G4 DNA) (unknown origin) assessed as increase in fluorescence intensity by fluorescence spectrophotometric analysis; assay type: nucleic-acid assay
How it was run: (§1)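 Oligonucleotides were pre-annealed at 95 °C for 10 min, then cooled slowly. Ligand (5 uM) was mixed with 20 uM DNA in buffer. Emission was collected over 550–800 nm, and enhancement was taken at 650 nm as F/F0.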

[2] = system: HCT-116; test: Downregulation of lamin B1 level in human HCT-116 cells measured after 72 hrs by immunofluorescence analysis; assay type: functional, cell-based; conditions: dose <= 4.0 µM
How it was run: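 HCT116 cells treated with ligand at 0-4 uM for 72 h. Lamin B1 and Ki67 imaged by immunofluorescence (excitation 635 nm), or lamin B1 probed on Western blot with β-actin as loading control.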

[3] = target: Quadruplex DNA; test: Binding affinity to mito 55 G4 DNA (unknown origin) assessed as dissociation constant measured upto 450 secs by surface plasmon resonance assay; assay type: nucleic-acid assay
How it was run: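 Surface plasmon resonance in buffer at 25 °C. Four G4-mtDNAs (Mito 78, Mito 55, Mito 29, Mito 0.5-16) and the hairpin HP19 served as substrates. Kd was derived from the sensorgrams.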

[4] = system: HCT-116; test: Upregulation of p53 level in human HCT-116 cells at upto 4 uM measured after 72 hrs by Western blot analysis; assay type: functional, cell-based
[5] = system: HCT-116; test: Downregulation of ND4L mRNA level in human HCT-116 cells at 0 to 4 uM measured after 48 hrs by qRT-PCR analysis; assay type: functional, cell-based; conditions: dose 0-4 µM
[6] = target: Quadruplex DNA; test: Binding affinity to mito 78 G4 DNA (unknown origin) assessed as dissociation constant measured upto 450 secs by surface plasmon resonance assay; assay type: nucleic-acid assay
[7] = Drug localization in mitochondria of living human HCT-116 cells assessed as colocalization at 4 uM incubated for 1 hr by Mito-tracker deep red staining based analysis; assay type: ADME; conditions: hct-116, 1 h
[8] = system: HCT-116; test: Downregulation of ND5 mRNA level in human HCT-116 cells at 0 to 4 uM measured after 48 hrs by qRT-PCR analysis; assay type: functional, cell-based; conditions: dose 0-4 µM
[9] = system: HCT-116; test: Antitumor activity against human HCT-116 cells assessed as increase in beta-galactosidase activity at upto 4 uM measured after 72 hrs relative to control; assay type: functional; conditions: up to 4 µM
How it was run: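 HCT116 cells were treated for 72 h across 0–4 uM. β-Galactosidase activity was then measured against untreated control. Data are given as mean ± SEM, with significance by t test.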

[10] = system: HCT-116; test: Antitumor activity against human HCT-116 cells xenografted in Balb/c nude mouse model assessed as inhibition of tumor cell proliferation at 5 mg/kg, iv administered every two days for 16 days by Ki67 staining based analysis; assay type: functional, organism-based; conditions: time 16.0 day
How it was run: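 Tumours came from HCT116-xenografted male Balb/c nude mice given 5 mg/kg i.v. every two days, or PBS, for 16 days. Tumour tissue sections were stained by TUNEL for apoptosis and by Ki67 immunofluorescence for proliferation, then compared with the control group.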

[11] = system: DNA; test: Binding affinity to SS19 DNA (non-G4 DNA) (unknown origin) assessed as increase in CD signal at 5 uM by circular dichroism spectroscopic analysis; assay type: nucleic-acid assay
[12] = system: HCT-116; test: Downregulation of ND2 gene expression in human HCT-116 cells at 0 to 4 uM measured after 48 hrs by q-PCR analysis; assay type: functional, cell-based; conditions: dose 0-4 µM
[13] = system: DNA; test: Binding affinity to HP19 DNA (non-G4 DNA) (unknown origin) assessed as increase in CD signal at 5 uM by circular dichroism spectroscopic analysis; assay type: nucleic-acid assay
[14] = system: HCT-116; test: Upregulation of cleaved caspase-3 level in human HCT-116 cells at upto 4 uM measured after 72 hrs by Western blot analysis; assay type: functional, cell-based
How it was run: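 HCT116 cells treated with ligand at 0-4 uM for 72 h. Lysates immunoblotted for Lamin B1, p53, p21, p16, gamma-H2A.x, caspase-3 and cleaved caspase-3, with beta-actin as loading control.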

[15] = Toxicity in BALB/c nude mouse assessed as change in body weight at 5 mg/kg, iv administered every two days for 16 days; assay type: organism-based; conditions: in vivo, 384 h, time 16 day
How it was run: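 Male Balb/c nude mice bearing HCT116 xenografts, 6 per group, given PBS or ligand 5 mg/kg intravenously every two days. Body weight tracked over 16 days.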

[16] = Toxicity in BALB/c nude mouse assessed as change in mean red blood cell hemoglobin content at 5 mg/kg, iv administered every two days for 16 days; assay type: organism-based; conditions: in vivo, 384 h, time 16 day
How it was run: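 HCT116 xenograft-bearing male Balb/c nude mice (6/group) dosed iv at 5 mg/kg every two days or with PBS. Whole blood collected at sacrifice on day 16 for hematology parameters.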

[17] = system: HepG2; test: Antiproliferative activity against human HepG2 cells measured after 48 hrs by MTT assay; assay type: functional, cell-based; conditions: HepG2, 48 h
How it was run: (§2)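 Cells exposed to the ligands for 48 h. Viability was read by MTT, and the IC50 was derived from the response.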

[18] = Drug localization in human HCT-116 cells transfected with Cy5-mito 0.5-16 G4 DNA at 4 uM incubated for 1 hr by hoechst33342 staining based analysis; assay type: ADME, cell-based; conditions: hct-116, 1 h
How it was run: (§3)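 HCT116 cells transfected with Cy5-labelled DNA (excitation 635 nm) for 24 h. Ligand 4 uM added for 1 h, then Hoechst33342 1 uM for 30 min. Colocalization of ligand with Cy5 quantified by Pearson r from confocal images.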

[19] = Toxicity in BALB/c nude mouse assessed as effect on lung at 5 mg/kg, iv measured after 16 hrs post injection by H and E staining based analysis; assay type: organism-based; conditions: in vivo
[20] = system: HCT-116; test: Downregulation of ATP6 protein level in human HCT-116 cells at upto 4 uM incubated for 48 hrs by Western blot analysis; assay type: functional, cell-based
[21] = system: HCT-116; test: Downregulation of ND4 mRNA level in human HCT-116 cells at 0 to 4 uM measured after 48 hrs by qRT-PCR analysis; assay type: functional, cell-based; conditions: dose 0-4 µM
[22] = system: Quadruplex DNA; test: Binding affinity to mito 55 G4 DNA (unknown origin) assessed as increase in fluorescence intensity by fluorescence spectrophotometric analysis; assay type: nucleic-acid assay; how it was run: as §1
[23] = system: LoVo; test: Antiproliferative activity against human LoVo cells measured after 48 hrs by MTT assay; assay type: functional, cell-based; how it was run: as §2
[24] = system: HCT-116; test: Antitumor activity against human HCT-116 cells xenografted in Balb/c nude mouse model assessed as reduction in tumor weight at 5 mg/kg, iv administered every two days for 16 days relative to control; assay type: functional; set-up: scale not given: the % may be the effect or the level left; conditions: time 16 day
How it was run: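 Male Balb/c nude mice carrying HCT116 xenografts, 6 per group. Dosing was intravenous every two days at 5 mg/kg, with a PBS-injected control group. Body weight and tumour growth were tracked. Tumours were excised and weighed after 16 days.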

[25] = Drug localization in human HCT-116 cells by measuring red foci at 4 uM incubated for 1 hr in presence of RNA by hoechst33342 staining based analysis; assay type: ADME, cell-based; conditions: hct-116, 1 h
How it was run: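 Live HCT116 cells loaded with ligand 4 uM for 1 h and Hoechst33342 1 uM for 30 min, then fixed. Fixed cells digested with 200 units DNase I or RNase A for 3 h. Red foci imaged by confocal microscopy in 100 cells. Mean ± SEM, t test.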

[26] = system: HCT-116; test: Downregulation of ND1 gene expression in human HCT-116 cells at 0 to 4 uM measured after 48 hrs by q-PCR analysis; assay type: functional, cell-based; conditions: dose 0-4 µM
[27] = Drug localization in human HCT-116 cells transfected with Cy5-SS19 non G4 DNA at 4 uM incubated for 1 hr by hoechst33342 staining based analysis; assay type: ADME, cell-based; conditions: hct-116, 1 h; how it was run: as §3
[28] = system: HCT-116; test: Downregulation of ND4 protein level in human HCT-116 cells at upto 4 uM incubated for 48 hrs by Western blot analysis; assay type: functional, cell-based

Activity [1]: inactive
Kd [3]: 170 nM
Kd [6]: 40 nM
Drug uptake [7]: Active
Activity [11]: inactive
Activity [13]: inactive
IC50 [17]: > 40 µM
Drug uptake [18]: Active
Activity [22]: Active
IC50 [23]: 13.4 µM
Drug uptake [25]: Active
Drug uptake [27]: Not Active
Structure (SMILES): C(=C\c1ccc2ccccc2[n+]1CCCCCCCC[n+]1c(/C=C/c2ccc(N3CCCCC3)cc2)ccc2ccccc21)/c1ccc(N2CCCCC2)cc1.[I-].[I-]
Activity [2]: Dose-Dependent Effect
Activity [4]: Active
Activity [5]: Active
Activity [8]: Active
Activity [9]: 17.63%
Activity [10]: Active
Activity [12]: Active
Activity [14]: Active
Activity [15]: Non-Toxic
Activity [16]: Non-Toxic
Activity [19]: Non-Toxic
Activity [20]: Active
Activity [21]: Active
Activity [24]: 70%
Activity [26]: Active
Activity [28]: Active
